Most compounds without a hit are left out; they make up all but 1.2% or so of the library.
HKDC1 inh: blocks human hexokinase HKDC1 activity; Q2TB90; recombinant HKDC1, G6PDH/diaphorase resazurin coupled fluorescence; inhibition, % at 20 µM; 0.16% of 340,000 active; AID 493160;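 active means inhibition above about 35% when tested at 20 µM, limit read from the data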
Target sequence (Q2TB90 whole entry, looked up): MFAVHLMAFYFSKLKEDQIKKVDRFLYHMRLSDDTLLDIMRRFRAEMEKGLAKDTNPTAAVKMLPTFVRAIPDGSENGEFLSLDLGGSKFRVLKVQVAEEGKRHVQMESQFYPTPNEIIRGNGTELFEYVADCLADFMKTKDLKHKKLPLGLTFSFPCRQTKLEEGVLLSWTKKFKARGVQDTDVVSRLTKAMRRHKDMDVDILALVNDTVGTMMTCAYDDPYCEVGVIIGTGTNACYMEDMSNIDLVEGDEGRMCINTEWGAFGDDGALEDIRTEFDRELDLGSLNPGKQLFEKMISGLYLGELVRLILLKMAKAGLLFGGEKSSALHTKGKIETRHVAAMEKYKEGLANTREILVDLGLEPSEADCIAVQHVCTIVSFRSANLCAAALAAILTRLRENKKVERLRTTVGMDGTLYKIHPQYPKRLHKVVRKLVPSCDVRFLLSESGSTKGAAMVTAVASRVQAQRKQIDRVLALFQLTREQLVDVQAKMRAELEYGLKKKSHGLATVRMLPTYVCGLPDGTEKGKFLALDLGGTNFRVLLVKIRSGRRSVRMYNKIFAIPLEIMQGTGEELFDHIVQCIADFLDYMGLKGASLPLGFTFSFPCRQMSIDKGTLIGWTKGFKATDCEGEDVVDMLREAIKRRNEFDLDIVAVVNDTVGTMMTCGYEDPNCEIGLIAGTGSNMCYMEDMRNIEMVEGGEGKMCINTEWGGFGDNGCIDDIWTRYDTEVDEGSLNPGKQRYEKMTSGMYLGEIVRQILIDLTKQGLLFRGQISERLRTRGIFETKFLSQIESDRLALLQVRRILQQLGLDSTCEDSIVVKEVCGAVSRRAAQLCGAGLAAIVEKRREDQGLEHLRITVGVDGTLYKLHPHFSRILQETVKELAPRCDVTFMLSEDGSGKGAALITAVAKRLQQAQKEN
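Test system: HK5 enzyme. Quantity: 5 µg/mL HK5 final. Reagent: glucose and ATP substrates. Schedule: 90 min reaction incubation at room temperature, dark. Technique: resazurin-to-resorufin fluorescence via G6PDH and diaphorase coupling, 525/613 nm. Control set: DMSO wells with and without enzyme mix.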
PfGluPho inh: PfG6PD (Plasmodium falciparum) enzyme inhibition | PfGluPho enzyme, NADPH resazurin-diaphorase fluorescence | inhibition, % at 20 µM | 0.78% of 350,000 active;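 active means inhibition reaching at least a set limit at 20 µM in the primary screen, cut at about 59% in these data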
Diaph act CS: counter-screen for diaphorase-based assays: diaphorase activators and chemical reducers. Diaphorase/resazurin coupled assay, resorufin fluorescence, 16 min; active compounds read high; 1 = vehicle wells, 0 = NADH-free wells. activation factor at 20 µM. 0.005% of 190,000 active;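 active means diaphorase activity raised at least twofold by the compound at 20 µM; inactive means activation factor below 2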
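Material: purified diaphorase enzyme from Clostridium kluyveri; Also added: 0.114 mM NADH and 0.1 mM resazurin, final amounts; Doses: single compound dose of 20 µM, 1% DMSO final; Times: 16 min enzyme reaction, ambient temperature; Detection: resorufin fluorescence, excitation 544 nm, emission 590 nm; Measure: increased resorufin signal from activators or reducing compounds.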
Diaphorase inh: inhibits diaphorase or chemically oxidizes, flagging diaphorase assay artifacts; diaphorase resazurin-to-resorufin fluorescence, NADH, 16 min; bacterial (C. kluyveri) enzyme, not human; 0.69% of 190,000 active; inhibition, % at 20 µM;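 active means primary screen inhibition at 20 µM above a set limit, cut at about 50% in these data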
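Assay system – diaphorase enzyme from Clostridium kluyveri · Amount – diaphorase 0.14 U/mL (working solution) · Times – reaction incubation of 16 min at room temperature · Controls – No-NADH positive control and DMSO neutral control · Signal – resorufin fluorescence 544/590 nm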
G6PDH CS: counter-screen for G6PDH assay hits: L. mesenteroides G6PDH inhibition; Purified L. mesenteroides G6PDH, diaphorase/resazurin coupled fluorescence, 45 min; inhibition, % at 5 µM; 0.12% of 200,000 active; in the data active means inhibition above about 50%
Large screens that a line does not name were inactive.

Cc1cc(O)c(Oc2cc(C)cc(O)c2O)c(O)c1	Diaphorase inh 71
Cc1cc(C)cc(N2C(=O)c3nccnc3C2=O)c1	none
c1cc2c3c(cccc3c1)C(N1CCCCC1)=N2	G6PDH CS 52.1
COc1cc(CNn2c(C)n[nH]c2=S)cc(Cl)c1OCc1ccc(F)cc1	none
COc1ccc(/C=C/C(=O)NC(=S)NNC(=O)c2cccs2)cc1OC	none (no result: Diaph act CS, Diaphorase inh, G6PDH CS)
S=c1nc(SCc2ccccc2)[nH]c2ccccc12	Diaphorase inh 87
COc1cccc(OC)c1OCCCN1CCOCC1	Diaphorase inh 53.0
Cc1ccc(C2NC(=O)NC3=C2CCc2ccccc23)cc1 (stereo unspecified)	none
Oc1ccc(Br)cc1C=Nc1ccc2c3c(cccc13)CC2	Diaphorase inh 67
CC(=O)Nc1ccc(NC(=O)CC2Nc3cccc4cccc(c34)NC2=O)cc1 (stereo unspecified)	Diaphorase inh 77
Cc1cc(C)c[n+](CC(=O)c2ccc(NC(=O)c3ccccc3)cc2)c1	Diaphorase inh 71
CCN(CC)c1ccc(C(=O)NNC(=O)CCNC(=O)c2ccccc2)cc1	none (no result: Diaph act CS, Diaphorase inh, G6PDH CS)
O=C(N/N=C/c1ccc(O)c([N+](=O)[O-])c1)C1CC1(c1ccccc1)c1ccccc1 (stereo unspecified)	Diaphorase inh 72.0
C[C@@H]1NC(=O)N[C@@H]1CCCCCC(=O)O	none (no result: Diaph act CS, Diaphorase inh, G6PDH CS)
c1ccc(C2=Nn3c(nnc3-c3ccco3)SC2)cc1	Diaphorase inh 73
O=C(c1cc(COc2ccc(F)cc2Cl)on1)N1CCC(c2ccncc2)CC1	Diaphorase inh 68
c1cc(CCCc2ccncc2)ccn1	none (no result: Diaph act CS, Diaphorase inh, G6PDH CS)
N#Cc1ccccc1S(=O)c1ccccc1C(=O)Nc1ccccc1 (stereo unspecified)	none
CCOc1ccc(C2C(C(=O)/C=C/c3ccco3)=C(O)C(=O)N2CCN2CCOCC2)cc1OC (stereo unspecified)	none
Nc1cccnc1Sc1ccc([N+](=O)[O-])cn1	Diaphorase inh 50
CCC(NC(C)C)C(O)c1ccc(O)c(O)c1 (stereo unspecified)	Diaphorase inh 59, G6PDH CS 63
CCCCOc1ccc(-c2ncc(N)cn2)cc1	none (no result: Diaph act CS, Diaphorase inh, G6PDH CS)
CC1(C)CNc2cc(N)ccc2S1	Diaphorase inh 72
CC(=O)Nc1ccnn1C1CCN(C(=O)c2cccc(C)c2C)CC1	none (no result: Diaph act CS, Diaphorase inh, G6PDH CS)
COc1ccc2[nH]c(=O)c(CN(C3CCCCC3)C(c3nnnn3Cc3ccco3)C(C)C)cc2c1 (stereo unspecified)	HKDC1 inh 37, PfGluPho inh 88
COc1ccc(C2NC(=O)NC3=C2CCc2ccccc23)cc1 (stereo unspecified)	Diaphorase inh 74.1
COc1cccc(OC)c1C(=O)NNC(=O)c1cccnc1	none (no result: Diaph act CS, Diaphorase inh, G6PDH CS)
CC(C)OC(=O)CSc1nnc(-c2ccccn2)n1N	none (no result: Diaph act CS, Diaphorase inh, G6PDH CS)
Cc1cccc(OCC(=O)NC(=S)NNC(=O)c2ccncc2)c1	PfGluPho inh 77 (no result: Diaph act CS, Diaphorase inh, G6PDH CS)
CCOC(=O)C1=C(C)c2ccccc2N(C(=O)OC)C1(C)C(=O)OCC (stereo unspecified)	PfGluPho inh 61 (no result: Diaph act CS, Diaphorase inh, G6PDH CS)
CC1(NC(=O)Cc2csc(-c3cccc(Cl)c3)n2)CCS(=O)(=O)C1 (stereo unspecified)	none (no result: Diaph act CS, Diaphorase inh, G6PDH CS)
Cc1ccccc1S(=O)(=O)N1C[C@H]2CON(C)[C@H]2C[C@H]1c1cccc(-c2ccc(C#N)cc2)c1	none (no result: Diaph act CS, Diaphorase inh, G6PDH CS)
CN(C1=C(NC(=O)c2ccccc2)C(=O)c2ccccc2C1=O)C1CCS(=O)(=O)C1 (stereo unspecified)	Diaphorase inh 59.2 (no result: HKDC1 inh, PfGluPho inh)
O=C(CCCl)Nc1nc2c(s1)CCc1ccccc1-2	none (no result: Diaph act CS, Diaphorase inh, G6PDH CS)
COc1ccc(/C=N/NC(=O)c2nn(-c3ccccc3)c(=O)c3c(N)scc23)cc1	Diaphorase inh 57.1
CCOc1cc(CNc2ccc3cn[nH]c3c2)ccc1OC	Diaphorase inh 57
CCC(=O)N(C1=C(NC(C)C)C(=O)c2ccccc2C1=O)C(C)C	G6PDH CS 55
Cc1cc(C(=O)NC(C)Cc2ccccc2)cc(C)c1[N+](=O)[O-] (stereo unspecified)	Diaphorase inh 68.9
CCc1ccc(S(=O)(=O)/N=C2\C=CC(=O)c3ccccc32)cc1	none (no result: HKDC1 inh, PfGluPho inh)
CC1=C(C(=O)OCc2ccc3c(c2)OCO3)C(c2ccc(O)c([N+](=O)[O-])c2)NC(=O)N1 (stereo unspecified)	Diaphorase inh 52
Cc1ccccc1-c1cc2c(nn1)-c1ccccc1C2=O	Diaphorase inh 65, G6PDH CS 53
Cc1ccc(-c2csc(NC(=O)c3ccc(-c4ccccc4)cc3)n2)o1	PfGluPho inh 60
Cc1cccc(N(C(=O)c2csnn2)C(C(=O)NC2CCCCC2)c2ccccn2)c1C (stereo unspecified)	none (no result: Diaph act CS, Diaphorase inh, G6PDH CS)
S=c1nccc(-c2ccc3c(c2)CCO3)[nH]1	none (no result: Diaph act CS, Diaphorase inh, G6PDH CS)
Cc1cc(=O)c2c(O)c(O)ccc2o1	Diaphorase inh 72.3
FC(F)Oc1cccc(NC(=S)N2CCN(c3ccccn3)CC2)c1	Diaphorase inh 69.6
Cc1ccc(S(=O)(=O)Nc2ccc(N3CCOCC3)cc2)cc1	none
CCOc1ccc(OCCC(=O)OCC(=O)Nc2cc(OCC)c(N3CCOCC3)cc2OCC)cc1	none (no result: Diaph act CS, Diaphorase inh, G6PDH CS)
CCOC(=O)C1=C(C)NC(=O)CC1c1cc2c(cc1[N+](=O)[O-])OCO2 (stereo unspecified)	Diaphorase inh 72
CSCCC(NC(=O)COc1ccccc1)C(=O)N1CC(C)CC(C)C1 (stereo unspecified)	none (no result: Diaph act CS, Diaphorase inh, G6PDH CS)
COc1cc(/C=C(\C#N)c2nc3ccccc3[nH]2)cc(OC)c1O	Diaphorase inh 50.6
Cc1ccc(S(=O)(=O)N2CCCCC2)cc1NC(=O)C1COc2ccccc2O1 (stereo unspecified)	none (no result: HKDC1 inh, Diaph act CS, Diaphorase inh, G6PDH CS)
CCOC(=O)C1CCN(C(=O)c2ccc(OCC(=O)Nc3cccc(C(F)(F)F)c3)c(OC)c2)CC1	none (no result: Diaph act CS, Diaphorase inh, G6PDH CS)
COc1cc(C(=O)NNC(=S)NC(=O)c2ccc(Cl)cc2)cc(OC)c1OC	Diaphorase inh 61
COc1ccc(CNc2ccc3cn[nH]c3c2)c(OC)c1OC	Diaphorase inh 57
Cc1cc(=O)n2cccc(O)c2n1	Diaphorase inh 63, G6PDH CS 56
O=C(Nc1nn[nH]n1)c1cccc([N+](=O)[O-])c1	none
CCN(CC)CCn1c2ccccc2c2n[nH]c(=S)nc21	PfGluPho inh 64 (no result: Diaph act CS, Diaphorase inh, G6PDH CS)
Nc1ccc(C(=O)OCCCc2nc3cc4ccccc4cc3[nH]2)cc1	none (no result: Diaph act CS, Diaphorase inh, G6PDH CS)
CC(CN1CC(=O)NC(=O)C1)N1CC(=O)NC(=O)C1 (stereo unspecified)	none (no result: HKDC1 inh, Diaph act CS, Diaphorase inh, G6PDH CS)
O=C1C(=O)c2ccc(-c3ccccc3)cc2-c2ccccc21	G6PDH CS 54
O=C(NCCc1ccccc1)C(c1cccs1)N(C(=O)c1csnn1)C1CC1 (stereo unspecified)	none
Cc1ccc(NCCCCO)cc1C	none
Cc1ccc(-c2ccnc(=S)[nH]2)cc1	Diaphorase inh 67

Screening results as filed in PubChem.
